# Measurements: ChEMBL document CHEMBL4152211, “Discovery of novel Methylsulfonyl phenyl derivatives as potent human Cyclooxygenase-2 inhibitors with effective anticonvulsant action: Design, synthesis, in-silico, in-vitro and in-vivo evaluation” (Eur J Med Chem, 2018)
# The source made the active and inactive calls. No cut-off for these calls is given here.
# How the values were obtained:
# [1] = target: T1, Prostaglandin G/H synthase 1 (Ovis aries) (UniProt P05979); experiment: Inhibition of ovine COX1 at 10 uM using arachidonic acid as substrate preincubated for 5 mins followed by substrate addition and measured after 2 mins by ADPH probe-based fluorescence assay relative to control
# T1 sequence (whole entry): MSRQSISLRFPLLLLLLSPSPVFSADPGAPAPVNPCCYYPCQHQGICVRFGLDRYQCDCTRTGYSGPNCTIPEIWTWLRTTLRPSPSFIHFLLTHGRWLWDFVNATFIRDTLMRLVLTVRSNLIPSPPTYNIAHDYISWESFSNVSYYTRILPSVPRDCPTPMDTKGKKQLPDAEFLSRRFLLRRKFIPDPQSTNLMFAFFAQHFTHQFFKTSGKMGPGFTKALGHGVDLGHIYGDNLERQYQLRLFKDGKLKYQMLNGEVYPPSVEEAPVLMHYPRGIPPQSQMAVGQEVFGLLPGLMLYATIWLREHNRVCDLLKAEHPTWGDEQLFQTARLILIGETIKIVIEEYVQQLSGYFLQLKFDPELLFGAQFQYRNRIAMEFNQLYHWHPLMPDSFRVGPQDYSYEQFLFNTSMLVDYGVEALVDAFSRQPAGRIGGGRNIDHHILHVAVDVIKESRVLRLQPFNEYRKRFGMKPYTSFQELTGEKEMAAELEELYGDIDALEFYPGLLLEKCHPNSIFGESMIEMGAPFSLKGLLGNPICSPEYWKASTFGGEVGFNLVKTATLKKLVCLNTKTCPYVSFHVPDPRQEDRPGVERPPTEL
# Outline: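 Kit assay in 100 mM Tris-HCl pH 8.0. Enzyme, heme and inhibitor (DMSO stocks) are incubated 5 min at room temperature. ADPH is added, then arachidonic acid starts the reaction. After 2 min, fluorescence is read at ex 535/em 590 nm. Percent inhibition is taken versus the 100% activity well, background wells included. IC50 is derived from percentage inhibition, mean of three independent experiments.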
# Mus musculus [2] = experiment: Anticonvulsant activity in Swiss albino mouse assessed as protection against subcutaneous pentylenetetrazole-induced seizures at 30 mg/kg, ip administered 0.5 hrs prior to PTZ challenge and measured after 30 mins; type: functional
# Outline: (§1)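 Male Swiss Albino mice (25–30 g), 6 per group, dosed i.p. with drugs in sterile saline, then challenged with PTZ 85 mg/kg s.c. (CD97), given at 10 ml/kg, 0.5 h or 4 h later. Each animal is observed singly for seizures. Protection is scored as protected/total animals.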
# Mus musculus [3] = experiment: Anticonvulsant activity in Swiss albino mouse assessed as protection against subcutaneous pentylenetetrazole-induced seizures at 30 mg/kg, ip administered 4 hrs prior to PTZ challenge and measured after 30 mins; type: functional; outline: as §1
# Mus musculus [4] = experiment: Anticonvulsant activity in Swiss albino mouse assessed as protection against subcutaneous pentylenetetrazole-induced seizures at 5 mg/kg, ip administered 1 hr prior to PTZ challenge and measured after 30 mins; type: functional; settings: in the assay text read “30 mg/kg” for “5 mg/kg”
# Outline: (§2)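 Mice get a single i.p. dose, then PTZ 85 mg/kg s.c. at 0.5, 1, 2, 3, 4 or 6 h after dosing. Seizure protection is recorded at each interval as percentage of six Swiss Albino mice protected.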
# Mus musculus [5] = experiment: Anticonvulsant activity in Swiss albino mouse assessed as protection against subcutaneous pentylenetetrazole-induced seizures at 5 mg/kg, ip administered 6 hrs prior to PTZ challenge and measured after 30 mins; type: functional; settings: in the assay text read “30 mg/kg” for “5 mg/kg”; outline: as §2
# Rattus norvegicus [6] = experiment: Antiepileptic activity in rat model of PTZ-induced epileptiogenesis kindling model assessed as decrease of seizure severity at 30 mg/kg, ip measured up to 28 days; type: functional, organism-based
# Outline: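 Adult male Wistar rats receive PTZ 40 mg/kg i.p. on alternate days for 28 days plus daily i.p. treatment. After each PTZ injection, rats are observed singly for 45 min and scored on the revised Racine scale (stages to 6). Group mean score per week, ±S.D. Statistics are repeated-measures ANOVA with Tukey's test.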
# Rattus norvegicus [7] = experiment: Anxiolytic activity in ip dosed PTZ-kindled Wistar rat assessed as time spent in dark zone by light-dark test (reference value: 96.9 +/- 1.25%); type: functional
# Rattus norvegicus [8] = experiment: Toxicity in Wistar rat assessed as hemoglobin level at 200 mg/kg, po for 14 days (reference value: 12.87 +/- 0.6 g/dl); type: organism-based; settings: in vivo, 336 h
# Rattus norvegicus [9] = experiment: Toxicity in Wistar rat assessed as lymphocyte level at 200 mg/kg, po for 14 days (reference value: 77.33 +/- 2.08%); type: organism-based; settings: in vivo, 336 h
# Rattus norvegicus [10] = experiment: Toxicity in Wistar rat assessed as monocyte level at 200 mg/kg, po for 14 days (reference value: 2.67 +/- 0.58%); type: organism-based; settings: in vivo, 336 h
# Rattus norvegicus [11] = experiment: Toxicity in Wistar rat assessed as RBC level at 200 mg/kg, po for 14 days (reference value: 8.19 +/- 0.648 10^6/mm3); type: organism-based; settings: in vivo, 336 h
# Rattus norvegicus [12] = experiment: Toxicity in Wistar rat assessed as platelet level at 200 mg/kg, po for 14 days (reference value: 1119 +/- 142.9 10^3/mm3); type: organism-based; settings: in vivo, 336 h
# Rattus norvegicus [13] = experiment: Toxicity in Wistar rat assessed as effect on total bilirubin level at 200 mg/kg, po for 14 days; type: organism-based; settings: in vivo, 336 h
# Outline: (§3)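 Normal Wistar rats are given 200 mg/kg orally for 14 days, with vehicle-treated controls. Serum liver markers (SGOT, SGPT, ALP, total protein, total bilirubin) and renal markers (urea, creatinine, uric acid) are then measured, mean ± S.D.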
# Rattus norvegicus [14] = experiment: Toxicity in Wistar rat assessed as effect on SGPT level at 200 mg/kg, po for 14 days; type: organism-based; settings: in vivo, 336 h; outline: as §3
# Rattus norvegicus [15] = experiment: Toxicity in Wistar rat assessed as effect on total protein level at 200 mg/kg, po for 14 days; type: organism-based; settings: in vivo, 336 h; outline: as §3
# Rattus norvegicus [16] = experiment: Toxicity in Wistar rat assessed as effect on calcium level at 200 mg/kg, po for 14 days; type: organism-based; settings: in vivo, 336 h
# Rattus norvegicus [17] = experiment: Toxicity in Wistar rat assessed as effect on phosphorous level at 200 mg/kg, po for 14 days; type: organism-based; settings: in vivo, 336 h
# Rattus norvegicus [18] = experiment: Toxicity in Wistar rat assessed as effect on sodium level at 200 mg/kg, po for 14 days; type: organism-based; settings: in vivo, 336 h
# Rattus norvegicus [19] = experiment: Toxicity in Wistar rat assessed as effect on chloride level at 200 mg/kg, po for 14 days; type: organism-based; settings: in vivo, 336 h
compound,measurement,setting,value
Cc1ccc(NC(=S)NNC(=O)Nc2ccc(S(C)(=O)=O)cc2)cc1,inhibition,[1],inactive
same,Activity,Mus musculus [2],83%
same,Activity,Mus musculus [3],83%
same,Activity,Mus musculus [4],67%
same,Activity,Mus musculus [5],67%
same,Activity,Rattus norvegicus [6],Active
same,Activity,Rattus norvegicus [7],86.6%
same,Activity,Rattus norvegicus [8],14.15 g/dL
same,Activity,Rattus norvegicus [9],73%
same,Activity,Rattus norvegicus [10],2.5%
same,Activity,Rattus norvegicus [11],7.34 ×10⁶ /mm3
same,Activity,Rattus norvegicus [12],990 ×10³ /mm3
same,Activity,Rattus norvegicus [13],Non-Toxic
same,Activity,Rattus norvegicus [14],Non-Toxic
same,Activity,Rattus norvegicus [15],Non-Toxic
same,Activity,Rattus norvegicus [16],Non-Toxic
same,Activity,Rattus norvegicus [17],Non-Toxic
same,Activity,Rattus norvegicus [18],Non-Toxic
same,Activity,Rattus norvegicus [19],Non-Toxic
